Consider 20 compounds from ChEMBL document CHEMBL2412973, “Design, synthesis, and anti-tumor activities of novel triphenylethylene-coumarin hybrids, and their interactions with Ct-DNA” (Bioorg Med Chem Lett, 2013).

Activity calls are given as the source filed them. No cut-off for these calls is given here. Where only a bound is given, the exact number is not on record here.

One series concerns A549. As to the kind of experiment: Antiproliferative activity against human A549 cells after 48 hrs by MTT assay. The following applies: A549, 48 h. The class given is functional, cell-based. (In general: Tetrazolium assays rely on reduction of a dye to a coloured formazan, in cell work by metabolically active cells.)
The next series relates to K562. The experiment in a line: Antiproliferative activity against human K562 cells after 48 hrs by MTT assay. The class given is functional, cell-based. The note with it: K562, 48 h.
In the next series the test system is MCF7. The experiment in a line: Antiproliferative activity against human MCF7 cells after 48 hrs by MTT assay. The note with it: MCF7, 48 h. The class given is functional, cell-based.
Series [1] concerns DNA. The experiment in a line: Binding affinity to calf thymus DNA in phosphate buffer at pH 7.4 assessed as change in melting temperature at 5 uM after 10 mins by thermal denaturation method. The following applies: Bos taurus. The class given is nucleic-acid assay. The method in brief: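 Thermal denaturation: Ct-DNA 5.0×10^-5 M with or without compound at 5.0×10^-6 M, phosphate buffer (1 mM, pH 7.4) with 5 mM NaCl and 4% DMSO; melting curves recorded, Tm taken as temperature at which half the DNA melts; ΔTm relative to free Ct-DNA.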

The subject of series [2] is DNA. The experiment in a line: Binding affinity to calf thymus DNA in phosphate buffer at pH 7.4 at 5 uM after 10 mins by fluorescence spectroscopy. The class given is nucleic-acid assay. The following applies: Bos taurus. The method in brief:
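Compound at 5.0×10^-6 M, excited at 329–336 nm depending on compound, titrated with Ct-DNA (0–90 μM) in 10 mM phosphate buffer pH 7.4, 50 mM NaCl, 4% DMSO, 25 °C; emission near 455 nm; F/F0 plotted against DNA concentration, Stern-Volmer analysis gives binding efficiency.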

Series [3] concerns DNA. As to the kind of experiment: Binding affinity to calf thymus DNA in phosphate buffer at pH 7.4 assessed as intercalation in DNA at 20 uM after 10 mins by circular dichroism method. It is filed as nucleic-acid assay. The following applies: Bos taurus. The method in brief:
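CD spectra of Ct-DNA (5.0×10^-5 M) with and without compound (2.0×10^-5 M) recorded in 10 mM phosphate buffer pH 7.4 containing 50 mM NaCl and 4% DMSO at 25 °C.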
A general note: Circular dichroism is the unequal absorption of left and right circularly polarised light.

Series [4] concerns DNA. As to the kind of experiment: Binding affinity to calf thymus DNA in phosphate buffer at pH 7.4 assessed as hypochromic effect at 1.0 x 10^-5 M by UV-visible spectroscopy. The class given is nucleic-acid assay. The following applies: Bos taurus. The procedure, abridged:
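Compound at 1.0×10^-5 M titrated with Ct-DNA (0–180 μM) in 10 mM phosphate buffer pH 7.4, 50 mM NaCl, 4% DMSO, 25 °C; UV-Vis absorption change at absorption maximum, hypochromicity percentage derived, binding fitted.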

Series [5] in a line: Cytotoxicity against mouse Osteoblasts at 100 uM after 48 hrs by MTT assay. It is filed as cell-based. The note with it: osteoblast. The method in brief: (§1)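 Primary osteoblasts isolated from newborn mouse skull, exposed to compound for 48 h; cell death measured by MTT; % cytotoxicity versus untreated cells, mean ± SEM of six replicates, significance by p-value.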
Series [6] can be described thus: Cytotoxicity against mouse Osteoblasts at 40 uM after 48 hrs by MTT assay. The class given is cell-based. The following applies: osteoblast. The method in brief:
as §1

The nature of series [7]: Cytotoxicity against mouse Osteoblasts at 20 uM after 48 hrs by MTT assay. The class given is cell-based. The following applies: osteoblast. The procedure, abridged:
as §1

Series [8] is described as follows: Cytotoxicity against mouse Osteoblasts at 1 uM after 48 hrs by MTT assay. The class given is cell-based. The following applies: osteoblast. The method in brief:
as §1

Series [9] in a line: Cytotoxicity against mouse Osteoblasts at 10 uM after 48 hrs by MTT assay. The note with it: osteoblast. It is filed as cell-based. The method in brief:
as §1

The test system of the next series is HL-60. As to the kind of experiment: Antiproliferative activity against human HL60 cells after 48 hrs by MTT assay. The class given is functional, cell-based. The note with it: HL-60, 48 h.
The next series concerns Bel-7402. As to the kind of experiment: Antiproliferative activity against human Bel7402 cells after 48 hrs by MTT assay. The class given is functional, cell-based. The note with it: Bel-7402, 48 h.

A word on the IC50: it is the concentration that gives 50% inhibition. The low end stands for higher potency, the high end for lower potency. What is called ΔTm is the shift of the melting midpoint relative to a reference.

`O=c1oc2cc(OCCN3CCOCC3)ccc2c(-c2ccc(OCCN3CCOCC3)cc2)c1-c1ccc(OCCN2CCOCC2)cc1`: the half-maximal inhibitory concentration (IC50) in the series with A549, with K562 and with MCF7 was more than 100 µM each time.
Consider `COc1ccc2c(-c3ccc(OCCN4CCCC4)cc3)c(-c3ccccc3)c(=O)oc2c1`, for which the figures for the IC50 in the series on A549, in the series with K562 and with MCF7 were 89.8 µM, 93.3 µM and more than 100 µM, respectively.
`O=c1oc2cc(OCCN3CCCCC3)ccc2c(-c2ccc(O)cc2)c1-c1ccccc1`: the IC50 in the series on A549 turned out to be 91.2 µM; in the series with K562, 81.2 µM; with MCF7, 86.6 µM.
The matching figures for `O=c1oc2cc(OCCN3CCOCC3)ccc2c(-c2ccc(O)cc2)c1-c1ccccc1`: 94.1 µM, more than 100 µM and more than 100 µM.
On the same counts, the results for `O=c1oc2cc(O)ccc2c(-c2ccc(O)cc2)c1-c1ccc(O)cc1` are more than 100 µM, more than 100 µM and more than 100 µM.
Regarding `CCN(CC)CCOc1ccc(-c2c(-c3ccccc3)c(=O)oc3cc(OC)ccc23)cc1`, the IC50 with A549 amounted to 60.8 µM; with K562 it was 88.8 µM; with MCF7 it was 76.7 µM.
Regarding `CC/C(=C(\c1ccccc1)c1ccc(OCCN(C)C)cc1)c1ccccc1` [TAMOXIFEN], half-maximal inhibition with MCF7 (IC50) required 13.5 µM.
As to `O=c1oc2cc(OCCN3CCCCC3)ccc2c(-c2ccc(OCCN3CCCCC3)cc2)c1-c1ccc(OCCN2CCCCC2)cc1`, the ΔTm with DNA [1] was 8.8 °C. The Activity with DNA [2] was determined as 3.16 ×10⁴ /M; in the series on DNA [4], 25%. In addition, the result in the series with DNA [3] was Active. For the same compound, the concentration for half-maximal inhibition (IC50) with A549 came to 56.3 µM; in the series with K562 it was 39.4 µM; in the series with MCF7, 48.2 µM.
Consider `O=c1oc2cc(OCCN3CCCC3)ccc2c(-c2ccc(O)cc2)c1-c1ccccc1`, for which the results for the IC50 in the series with A549, in the series with K562 and in the series on MCF7 were 54.3 µM, 44.5 µM and 50 µM, respectively.
As to `CCN(CC)CCOc1ccc(-c2c(-c3ccccc3)c(=O)oc3cc(OCCN(CC)CC)ccc23)cc1`, the Activity is listed as 42.2% in series [5]; 20.6% in series [6]; 12.2% in series [7]; -3.1% in series [8]; 3.2% in [9]. In addition, the IC50 was 3.98 µM with HL-60; 8.04 µM with Bel-7402; 8.31 µM with A549; 3.79 µM in the series on K562; 7.9 µM with MCF7.
With `O=c1oc2cc(O)ccc2c(-c2ccc(O)cc2)c1-c1ccccc1`, in the series on DNA [1], the thermal shift (ΔTm) amounted to 1.1 °C. Moreover, the Activity in the series on DNA [2] came to 5.41 ×10² /M; in the series on DNA [4], 8%. Moreover, the result in the series on DNA [3] was inactive. Besides, the IC50 in the series on A549, in the series with K562 and in the series on MCF7 was more than 100 µM in each case.
As for `CCN(CC)CCOc1ccc2c(-c3ccc(O)cc3)c(-c3ccccc3)c(=O)oc2c1`, the IC50 with A549, with K562 and with MCF7 was more than 100 µM each time.
Take `O=c1oc2cc(OCCN3CCCCC3)ccc2c(-c2ccc(OCCN3CCCCC3)cc2)c1-c1ccccc1`: the ΔTm in the series on DNA [1] came to 4.3 °C. For the same compound, the Activity is 4.21 ×10³ /M in the series on DNA [2]; 23% in the series on DNA [4]; 39.2% in series [5]; 14.2% in series [6]; 7.4% in series [7]; -8% in series [8]. Besides, in series [9], the Activity is given as -2.6%. The outcome with DNA [3] was Active. Besides, the IC50 with HL-60 was found to be 5.28 µM; with Bel-7402 it was 8.19 µM; in the series on A549 it was 6.64 µM; in the series with K562, 2.91 µM; in the series on MCF7, 11.4 µM.
For `O=c1oc2cc(OCCN3CCOCC3)ccc2c(-c2ccc(OCCN3CCOCC3)cc2)c1-c1ccccc1`, the ΔTm with DNA [1] worked out at 2 °C. The Activity in the series with DNA [2] is 2.68 ×10² /M; in the series on DNA [4] it was 13%. Also, in the series on DNA [3], the outcome was Active. Also, the IC50 in the series on HL-60, in the series on Bel-7402, with A549, with K562 and in the series with MCF7 was more than 100 µM each time.
As for `COc1ccc2c(-c3ccc(O)cc3)c(-c3ccccc3)c(=O)oc2c1`, the IC50 in the series on A549, in the series with K562 and in the series with MCF7 was more than 100 µM each time.
As to `O=c1oc2cc(OCCN3CCCC3)ccc2c(-c2ccc(OCCN3CCCC3)cc2)c1-c1ccc(OCCN2CCCC2)cc1`, the IC50 turned out to be 86.3 µM with A549, 75.3 µM in the series on K562 and 92.8 µM in the series on MCF7.
Regarding `COc1ccc2c(-c3ccc(OCCN4CCOCC4)cc3)c(-c3ccccc3)c(=O)oc2c1`, the IC50 in the series on A549, in the series on K562 and with MCF7 was more than 100 µM throughout.
For the compound `COc1ccc2c(-c3ccc(OCCN4CCCCC4)cc3)c(-c3ccccc3)c(=O)oc2c1`, the ΔTm in the series on DNA [1] was 3.2 °C. The Activity in the series with DNA [2] was determined as 3.12 ×10³ /M; with DNA [4] it was 12%. The result with DNA [3] was Active. The figures for the IC50 with A549, in the series on K562 and in the series on MCF7 were 23.4 µM, 19.6 µM and 29.6 µM, respectively.
For `O=c1oc2cc(OCCN3CCCC3)ccc2c(-c2ccc(OCCN3CCCC3)cc2)c1-c1ccccc1`, the Activity is reported as 36.1% in series [5]; 18.2% in series [6]; 10.1% in series [7]; -5.1% in series [8]; -6.7% in series [9]. Also, the IC50 in the series with HL-60 is 5.93 µM; in the series on Bel-7402, 8.66 µM; in the series with A549, 6.31 µM; with K562 it was 4.58 µM; with MCF7 it was 12.3 µM.
With `CCN(CC)CCOc1ccc(-c2c(-c3ccc(OCCN(CC)CC)cc3)c3ccc(OCCN(CC)CC)cc3oc2=O)cc1`, the IC50 with A549 amounted to 45.2 µM; with K562, 41.9 µM; with MCF7 it was 68.8 µM.
